hERG protect: shields human hERG channel from block by proarrhythmic agents. hit rate 0.51% among 310,000. AID 1511. CHO-hERG, FluxOR thallium flux, dofetilide IC70 present. Q12809. activation (rescue from dofetilide block), less the hit threshold, % at 10 µM;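 active = activation above the mean of controls blocked by dofetilide plus 5 SD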;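 note: thallium influx through hERG after potassium depolarization seen as dye fluorescence rise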
Kir21 inh: blocks the mouse Kir2.1 inward-rectifier potassium channel. P35561. HEK293-Kir2.1, FluxOR thallium flux fluorescence; stronger effect = lower value. B-score at 10 µM. hit rate 0.85% among 310,000. AID 1672;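 active = fluorescence ratio B-score at or below minus 3 SD of library scores, with starting-brightness B-score within 2 SD, cut at about -4.2 in these data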;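 note: channel flux triggered by added potassium and thallium sulfate stimulus; B-score of peak minus minimum fluorescence over baseline after thallium stimulus; more negative B-score means stronger Kir2.1 block with less thallium influx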
KCNQ1 pot: human KCNQ1 channel potentiation or activation; P51787; CHO-K1 KCNQ1, thallium flux FluxOR fluorescence; stronger effect = higher value; B-score at 10 µM; hit rate 0.35% among 310,000; AID 2648;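 active = fluorescence ratio B-score, a plate-corrected score, at least three library SD, with initial intensity B-score within 5 SD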
Target sequence (P51787 whole entry, looked up): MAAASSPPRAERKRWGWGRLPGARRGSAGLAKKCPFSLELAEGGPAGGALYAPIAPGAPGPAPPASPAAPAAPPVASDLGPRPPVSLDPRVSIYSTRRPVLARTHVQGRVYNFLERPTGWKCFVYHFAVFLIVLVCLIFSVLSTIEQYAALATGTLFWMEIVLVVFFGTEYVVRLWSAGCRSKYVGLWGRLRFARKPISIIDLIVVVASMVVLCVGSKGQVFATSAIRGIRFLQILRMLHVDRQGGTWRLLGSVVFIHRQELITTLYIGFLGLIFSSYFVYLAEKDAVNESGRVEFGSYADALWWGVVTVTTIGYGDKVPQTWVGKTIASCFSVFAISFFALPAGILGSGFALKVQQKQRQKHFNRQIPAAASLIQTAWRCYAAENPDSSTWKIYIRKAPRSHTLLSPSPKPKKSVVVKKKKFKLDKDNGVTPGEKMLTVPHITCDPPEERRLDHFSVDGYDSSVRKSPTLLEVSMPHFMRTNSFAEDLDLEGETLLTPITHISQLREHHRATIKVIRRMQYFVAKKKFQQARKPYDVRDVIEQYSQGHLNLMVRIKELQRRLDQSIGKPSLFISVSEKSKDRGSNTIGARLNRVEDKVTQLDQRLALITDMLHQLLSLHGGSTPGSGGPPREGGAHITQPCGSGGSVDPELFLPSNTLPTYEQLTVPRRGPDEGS
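Doses: Single concentration per compound, DMSO matched to controls | Test system: KCNQ1-transfected CHO-K1 cells | Timing: 90 min dye loading and 20 min compound exposure, both at room temperature | Measured by: Kinetic FluxOR thallium fluorescence, 10-s 1-Hz baseline, 110-s post-stimulus read | Medium: Assay buffer with matched DMSO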
KCNK3 block: human KCNK3 channel inhibition, primary screen; O14649; CHO-KCNK3 thallium flux, FluxOR fluorescence; stronger effect = lower value; B-score at 10 µM; hit rate 0.84% among 340,000; AID 602410;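 active = B-score under library mean minus 4 SD, starting fluorescence ratio at most library mean plus 5 SD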;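 note: more negative B-score means stronger inhibition of thallium flux through KCNK3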
KCNQ1 block: inhibitors of human KCNQ1 potassium channel; P51787; CHO-K1 KCNQ1, FluxOR thallium flux fluorescence; stronger effect = higher value; B-score at 10 µM; hit rate 1.3% among 310,000;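 active = compounds whose thallium flux B-score, printed positive for inhibition, exceeds three library SD while starting fluorescence stays within three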;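 note: channel opened by potassium depolarization with thallium stimulus after 20 min compound exposure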
KCNK9 inh: human KCNK9 channel inhibition; hit rate 1.2% among 310,000; B-score at 10 µM; Q9NPC2; HEK293 KCNK9, FluxOR thallium flux fluorescence; stronger effect = lower value;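 active = ratio B-score over 3 SD below the library mean, with starting fluorescence within 5 SD of its mean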;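 note: negative B-score means less thallium flux so channel inhibition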
* hit, by the source's call; i = inactive; · = no result shown; ! = not confirmed by another sample. Compounds with a hit are over-represented: about 3.8% of the library has one in this group of screens.

SMILES | hERG protect | Kir21 inh | KCNQ1 pot | KCNK3 block | KCNQ1 block | KCNK9 inh
CCCCCCCCCc1nc2sc3c(c2c(=O)n1NC(=O)c1ccccc1[N+](=O)[O-])CC(C)(C)OC3 | -9 | -0.07 | i | i | 8* | i
CCC(C(=O)N1CCOCC1)n1nc(C)c2sc3ccccc3c2c1=O (stereo not drawn) | -8 | -1.2 | i | i | i | i
CCn1c2c(c3cc(Br)ccc31)CCC/C2=N\O | -4 | -0.51 | i | i | i | i
CN(c1ccc(OCc2nnc(-c3ccccc3)o2)cc1)S(=O)(=O)c1ccccc1 | -7 | 0.82 | i | i | i | i
CCc1nc(C)cn1S(=O)(=O)c1cc(F)ccc1OC | -9 | -10 | i | i | i | i
CCC(OC(=O)c1cccs1)C(=O)NCc1ccco1 (stereo not drawn) | 51* | 0.82 | i | i | i | i
COCCCNC(=O)c1cn(-c2cccc(OC)c2)c(=O)c2ccccc12 | -1 | -1 | i | i | i | i
O=[N+]([O-])c1cc(C(F)(F)F)ccc1NCCCCNS(=O)(=O)c1ccc(Cl)cc1 | -9 | -0.22 | i | i | i | i
Cc1cccc2c1-c1sc(C(=O)NCCCN3CCCC(C)C3)cc1CO2 (stereo not drawn) | -23 | -4.7* | i | i | i | i
O=C(COC(=O)C1CC1)NCCc1ccccc1 | · | · | · | i | · | ·
CCC(C)Sc1cc(-c2nc3ccccn3c2NC2CCCCC2)ccc1OC (stereo not drawn) | -12 | 0.25 | i | i | 8* | i
Clc1ccc(OCCCN2CCCC2)cc1Cl | -13 | -0.14 | i | i | i | i
CCOC(=O)C(NC(=O)c1ccccc1)=C(C)C | 5.4* | -1.4 | i | i | i | i
COc1ccc(NC(=O)c2ccc(-c3ccc(C)c4ccccc34)o2)cc1 | -8 | 0.9 | i | i | i | i
Cc1ccc(F)c([C@H]2[C@@H]3C=CCC[C@@]3(C)C(=O)N2Cc2ccccc2)c1 | -6 | -1.2 | i | i | 8* | i
Cc1ccc(C)c(Nc2c([N+](=O)[O-])c(=O)oc3ccccc23)c1 | -7 | 1 | i | i | i | i
CC12CCC(C(=O)OC3CCCCC3)(OC1=O)C2(C)C (stereo not drawn) | 5.8* | -1.6 | i | i | i | i
O=C(Nc1nccs1)c1ccc2c(=O)n3c(nc2c1)CCCCC3 | -9 | 0.11 | i | i | i | i
O=C(NC(Nc1ncc(S(=O)(=O)c2ccc([N+](=O)[O-])cc2)s1)(C(F)(F)F)C(F)(F)F)c1ccc(Cl)cc1 | -22 | -6.9* | i | i | i | i
CCOc1cc(C)cc2oc(=O)cc(-c3ccccc3)c12 | -12 | -2.7 | i | i | i | -7*
Cc1cc(O)c(C(C)C)cc1NC(=O)Nc1cccc2ccccc12 | -14 | 0.51 | i | i | i | i
CCOC(=O)c1c(CSc2ccccc2)n(C)c2cc(Br)c(O)c(CN(C)C)c12 | -20 | -1.2 | i | i | i | -6.7*
O=C(c1cccc(S(=O)(=O)N2CCc3ccccc32)c1)N1CCN(c2ccccc2)CC1 | · | · | · | -8.9* | · | ·
O=C(O)c1ccc(N=Nc2c(O)[nH]c3ccccc23)cc1 | -17 | 0 | i | i | i | i
CCOC(=O)C1=C(Nc2ccccc2)CC(C)(O)C(C(=O)OCC)C1c1ccc(Cl)cc1 (stereo not drawn) | · | · | · | -9.9*! | · | ·
SMILES | hERG protect | Kir21 inh | KCNQ1 pot | KCNK3 block | KCNQ1 block | KCNK9 inh
COc1cc(/C=N/N=C(N)N)ccc1OCc1ccccc1Cl | -30 | -16* | i | i | 10* | i
COc1ccc(NC(=O)C(=O)NNC(=O)c2cccs2)cc1 | 6.9* | -1.6 | i | i | i | i
Cc1ccc(NC(=O)CSCC(=O)N2c3ccccc3CCc3ccccc32)cc1 | -7 | 0.42 | i | i | i | i
COc1ccc(OC)c(CNC(=O)C2CCC(=O)N(CCCN3CCCC3=O)C2)c1 (stereo not drawn) | -7 | 1.3 | i | i | i | i
Cc1cc(O)c(C(C)C)cc1NC(=O)c1ccc(Cl)cc1 | -10 | 0.63 | i | i | i | i
Cc1ccc2c(c1)N(S(=O)(=O)c1ccc(F)cc1)C(C(C)(C)C)CO2 (stereo not drawn) | -11 | -0.53 | i | i | 7* | i
CC(C)N1CCc2c(sc(NC(=O)c3cc4cc([N+](=O)[O-])ccc4s3)c2C(N)=O)C1 | -13 | -0.06 | i | i | 6* | i
CCCCCc1ccc(OCCCC[n+]2ccc(C)cc2)c(CCCCC)c1 | -27 | -9.1* | i | i | 11* | -7.2*
CCOC(=O)c1c(-c2ccccc2)oc2ccc(O)c(CN(C)C)c12 | -6 | -6.4* | i | i | i | i
O=C(CCNS(=O)(=O)c1ccccc1F)N1CCN(S(=O)(=O)c2cccc(F)c2)CC1 | -9 | -1.3 | i | i | i | i
CCc1ccc(NC(=S)Nc2cc(C(=O)O)ccc2N2CC3CC(C2)c2cccc(=O)n2C3)cc1 (stereo not drawn) | -12 | 0.02 | i | i | i | i
C=C[C@@]1(C)CC(=O)[C@]2(O)[C@@]3(C)[C@@H](O)CCC(C)(C)[C@@H]3[C@H](O)[C@H](OC(C)=O)[C@@]2(C)O1 | -14 | 0.06 | 12* | i | i | i
O=C1CCC(=O)N1OCCOc1ccc(Cl)c2ccccc12 | -14 | -0.63 | i | i | 6* | i
O=C(CCN1CCOCC1)Nc1ccccc1 | 5.1* | -0.7 | i | i | i | i
CC(NC(=O)C1CCN(C(=O)c2ccc(F)cc2)CC1)c1ccc(S(N)(=O)=O)cc1 (stereo not drawn) | · | · | · | i | · | ·
COc1ccc(S(=O)(=O)Nc2ccc(-n3cnnn3)cc2)cc1[N+](=O)[O-] | · | · | · | i | · | ·
CC1Cc2ccccc2N1c1nc(C2CC2)nc2c1nnn2Cc1ccccc1 (stereo not drawn) | -5 | -1.9 | i | i | 6* | i
CC12CCC(C(=O)N(CC3CO3)C1=O)C2(C)C (stereo not drawn) | -8 | 1.3 | i | i | i | i
CCOC(=O)C1=C(C)OC(N)=C(C#N)C1c1c(C)nn(-c2ccc(C)cc2)c1Cl (stereo not drawn) | -20 | -1.5 | i | · | i | -9.8*
Cc1ccccc1C(=O)N1CCC(C(=O)N2CCN(S(=O)(=O)c3ccccc3F)CC2)CC1 | -11 | 1.6 | i | i | i | i
CCCN(CCC)S(=O)(=O)c1ccc(C(=O)NCc2ccco2)cc1 | -3 | 0.85 | i | i | i | i
Cc1ccccc1N(CC(=O)NC1CCCC1)C(=O)c1oc(C(C)(C)C)cc1C | -9 | -0.39 | i | i | i | i

Screening results as filed in PubChem BioAssay.
